PubChem BioAssay AID588713 (Southern Research Specialized Biocontainment Screening …, 2011)
Activity calls are given as the source filed them.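 The calls were made as follows: active = log virus titer change below -1, over tenfold drop in progeny titer versus untreated infected control; inactive = the rest.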

System: HEp-2 cells, RSV plaque reduction, virus titer
Assay: RSV titer reduction in HEp-2 cells, cell-based, plaque reduction, set 4 (AID 588713)
Details: at 10 µM; stronger effect = lower value
Summary of the method: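 assay system = RSV-infected HEp-2 cells | doses = test compound with 0.5% DMSO final | also added = RSV Long, MOI 0.1 | detection = neutral red-stained plaques on HEp-2 monolayers | timing = 2 h infection, then 48 h compound exposure at 37 °C | evaluation = progeny virus titer in serially diluted 48 h supernatants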

First: CC(C)c1ccc(Cn2c(=O)n(Cc3ccc(C(=O)NCc4ccco4)cc3)c(=O)c3ccccc32)cc1
Second: CN(C)c1ccc(Cn2c(=O)n(Cc3ccc(C(=O)NCC4COC4)cc3)c(=O)c3ccccc32)cc1
The log virus titer change of the first is higher: -2.83 for the first, under -6.18 for the second.

Compound `COCCCNC(=O)c1ccc(Cn2c(=O)c3ccccc3n(Cc3ccc([N+](=O)[O-])cc3)c2=O)cc1` has a log virus titer change of under -6.18.

`O=C(O)c1ccc(Cn2c(=O)n(Cc3ccc(C(=O)NCC4COC4)cc3)c(=O)c3ccccc32)cc1` was tested, and the log virus titer change was 0.68 (inactive).
